According to ChEMBL document CHEMBL3045963, “Synthesis of nalidixic acid based hydrazones as novel pesticides” (2010):
Values after ≈ are worked out from the molar mass of the structure shown.

What was measured:
Format in all cases: functional
Callosobruchus maculatus = assay: Insecticidal activity against adult Callosobruchus maculatus assessed as mortality at 0.1% at 27 +/-1 degC after 24 hr by contact based film residue method
Method in brief: (§1)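 Lab-reared adults, 2-5 days old, exposed to a dry film: 1 mL of 0.1% compound solution in dichloromethane is swirled in a 90 mm Petri plate and dried 3-5 min. Ten adults per plate are held at 27 ± 1 °C and 70% RH. Mortality is scored at 24 h, with no response to touch counted as dead. Triplicates, solvent control, malathion reference.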

Tribolium castaneum [1] = assay: Insecticidal activity against adult Tribolium castaneum (red flour beetle) assessed as mortality at 0.1% at 27 +/-1 degC after 24 hr by contact based film residue method; method in brief: as §1
Tribolium castaneum [2] = assay: Insecticidal activity against adult Tribolium castaneum (red flour beetle) in compound pre-treated green gram grains assessed as mortality at 20 mg/kg after 48 hr by feeding based residue method; settings: in Vigna radiata
Method in brief: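 Green gram grains are treated with compound in dichloromethane (0.6 mg in 5 mL) at 20 mg active ingredient per kg grain (0.002%). Ten adults are released onto 10 g of treated grain in a plastic box. Mortality is recorded after 48 h. Triplicate, solvent-treated control.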

Athelia rolfsii = assay: Fungicidal activity against Athelia rolfsii by poisoned food technique; settings: Agroathelia rolfsii; read-out: ED50 (the source's name)
Spodoptera litura [3] = assay: Insecticidal activity against third-instar larval stage of Spodoptera litura assessed as mortality at 0.1% applied topically on the ventral side of the larvae measured after 24 hr by contact method
Method in brief: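 Field-collected larvae are reared in the lab at 27 ± 1 °C and 70% RH. Two microliters of a 0.1% dichloromethane solution is applied to the ventral side. Ten treated larvae are kept per glass bottle and fed fresh castor leaves. Mortality is recorded at 24 h. Triplicate, solvent control.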

Alternaria porri = assay: Fungicidal activity against Alternaria porri by poisoned food technique; settings: read-out: ED50 (the source's name)
Spodoptera litura [4] = assay: Insecticidal activity against third-instar larval stage of prestarved Spodoptera litura in castor leaf assessed as mortality at 0.1% treated for 2 secs before larval infestation measured after 24 hr by feeding method
Method in brief: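 Castor leaf is dipped 2 s in 0.1% compound solution, air-dried, and placed on moist filter paper in 9 cm Petri plates. Larvae starved 4 h beforehand are released singly, one per plate. Thirty replicates per treatment, solvent control. Mortality is scored after 24 h.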

Rhizoctonia solani = assay: Fungicidal activity against Rhizoctonia solani by poisoned food technique; settings: read-out: ED50 (the source's name)
Macrophomina phaseolina = assay: Fungicidal activity against Rhizoctonia bataticola by poisoned food technique; settings: read-out: ED50 (the source's name)
Fusarium oxysporum = assay: Fungicidal activity against Fusarium oxysporum by poisoned food technique; settings: read-out: ED50 (the source's name)

Compound	mortality (Callosobruchus maculatus)	mortality (Tribolium castaneum [1])	mortality at 20 mg/kg (Tribolium castaneum [2])	EC50 (Athelia rolfsii)	mortality (Spodoptera litura [3])	EC50 (Alternaria porri)	mortality (Spodoptera litura [4])	EC50 (Rhizoctonia solani)	EC50 (Macrophomina phaseolina)	EC50 (Fusarium oxysporum)
CCOC(=O)CC(SP(=S)(OC)OC)C(=O)OCC (configuration not stated) [MALATHION]	100%	100%	100%	–	–	–	–	–	–	–
CCn1cc(C(=O)N/N=C/c2ccccc2F)c(=O)c2ccc(C)nc21	30%	–	10%	540 mg/L (≈ 1530 µM)	10%	78.3 mg/L (≈ 222 µM)	90%	359 mg/L (≈ 1020 µM)	668 mg/L (≈ 1900 µM)	107 mg/L (≈ 305 µM)
